Results: ChEMBL document CHEMBL3526048, “In vitro metabolism of rivoglitazone, a novel peroxisome proliferator-activated receptor γ agonist, in rat, monkey, and human liver microsomes and freshly isolated hepatocytes” (Drug Metab Dispos, 2011)

Legend:
[1] = target: T1, UDP-glucuronosyltransferase 2B15 (Homo sapiens, UniProt P54855); assay: Activity of human UGT2B15 expressed in microsomes isolated from baculovirus infected insect cell assessed as enzyme-mediated (2S,3S,4S,5R,6R)-3,4,5-trihydroxy-6-(5-(4-((6-methoxy-1-methyl-1H-benzo[d]imidazol-2-yl)methoxy)benzyl)-2,4-dioxothiazolidin-3-yl)tetrahydro-2H-pyran-2-carboxylic acid formation at 20 uM after 4 hrs by radio-HPLC/LC-MS/MS analysis in presence of UDPGA; type: ADME
T1 sequence (P54855 whole entry): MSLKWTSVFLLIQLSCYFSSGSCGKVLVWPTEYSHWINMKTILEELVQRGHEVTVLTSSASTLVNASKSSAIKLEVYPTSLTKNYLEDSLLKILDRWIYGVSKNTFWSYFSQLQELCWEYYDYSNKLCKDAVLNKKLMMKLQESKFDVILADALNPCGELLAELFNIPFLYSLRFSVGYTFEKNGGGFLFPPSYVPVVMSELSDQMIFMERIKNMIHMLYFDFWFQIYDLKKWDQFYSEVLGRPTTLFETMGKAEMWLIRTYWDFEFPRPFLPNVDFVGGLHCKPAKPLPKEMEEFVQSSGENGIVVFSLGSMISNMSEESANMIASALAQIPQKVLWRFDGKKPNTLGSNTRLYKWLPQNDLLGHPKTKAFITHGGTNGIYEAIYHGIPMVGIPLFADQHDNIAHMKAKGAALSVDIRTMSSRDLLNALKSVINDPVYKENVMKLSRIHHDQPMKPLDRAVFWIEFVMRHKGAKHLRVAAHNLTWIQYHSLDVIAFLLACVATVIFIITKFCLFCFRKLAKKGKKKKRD

Liver microsome = assay: Drug metabolism in human liver microsomes assessed as formation of 2-((4-((2,4-dioxothiazolidin-5-yl)methyl)phenoxy)methyl)-1-methyl-1H-benzo[d]imidazol-6-yl hydrogen sulfate at 20 uM by radio-HPLC/LC-MS/MS analysis; type: ADME
[2] = Drug metabolism in cynomolgus monkey liver microsomes assessed as formation of (2S,3S,4S,5R,6R)-3,4,5-trihydroxy-6-(5-(4-((6-methoxy-1-methyl-1H-benzo[d]imidazol-2-yl)methoxy)benzyl)-2,4-dioxothiazolidin-3-yl)tetrahydro-2H-pyran-2-carboxylic acid at 20 uM after 4 hrs by radio-HPLC/LC-MS/MS analysis in presence of UDPGA and UDPGA/SAM; type: ADME, Macaca fascicularis
Cytochrome P450 1A2 [3] = target: T2, Cytochrome P450 1A2 (Homo sapiens, UniProt P05177); assay: Activity of human CYP1A2 expressed in microsomes isolated from baculovirus infected insect cell assessed as enzyme-mediated 5-(4-((6-hydroxy-1-methyl-1H-benzo[d]imidazol-2-yl)methoxy)benzyl)thiazolidine-2,4-dione formation at 20 uM after 2 hrs by radio-HPLC/LC-MS/MS analysis in presence of NADPH-generating system and NADPH-generating system/SAM; type: ADME
T2 sequence (P05177 whole entry): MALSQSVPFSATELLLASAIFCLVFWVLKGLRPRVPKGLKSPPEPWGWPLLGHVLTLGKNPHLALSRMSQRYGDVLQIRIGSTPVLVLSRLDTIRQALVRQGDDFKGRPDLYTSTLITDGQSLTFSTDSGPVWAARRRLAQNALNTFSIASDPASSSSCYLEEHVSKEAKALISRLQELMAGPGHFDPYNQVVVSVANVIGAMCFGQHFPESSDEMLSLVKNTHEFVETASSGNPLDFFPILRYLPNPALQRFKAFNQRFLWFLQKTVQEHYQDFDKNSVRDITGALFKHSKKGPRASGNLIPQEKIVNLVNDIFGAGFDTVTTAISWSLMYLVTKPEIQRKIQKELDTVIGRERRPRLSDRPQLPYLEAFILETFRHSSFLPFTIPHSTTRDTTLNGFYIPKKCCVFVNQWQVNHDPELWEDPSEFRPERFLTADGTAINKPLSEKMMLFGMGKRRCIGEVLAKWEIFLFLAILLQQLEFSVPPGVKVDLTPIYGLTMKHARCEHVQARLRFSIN
In short: (§1)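 Baculovirus/insect-cell microsomes expressing single human CYPs, 1 mg/ml protein, with 50 mM potassium phosphate (pH 7.4) or 100 mM Tris-HCl (pH 7.5). NADPH-generating system: 2 mM NADP⁺, 20 mM glucose 6-phosphate, 2 units/ml G6PDH, 10 mM MgCl₂. [¹⁴C]rivoglitazone at 20 μM, 2 h at 37°C with shaking. Control used insect-cell control supersomes. Stopped with acetonitrile; supernatant concentrated under nitrogen; metabolites analysed by radio-HPLC, LC-MS and LC-MS/MS.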

Cytochrome P450 1A2 [4] = target: T2, Cytochrome P450 1A2; assay: (§2) Activity of human CYP1A2 expressed in microsomes isolated from baculovirus infected insect cell assessed as enzyme-mediated 2-mercapto-3-(4-((6-methoxy-1-methyl-1H-benzo[d]imidazol-2-yl)methoxy)phenyl)propanoic acid formation at 20 uM after 2 hrs by radio-HPLC/LC-MS/MS analysis in presence of NADPH-generating system; type: ADME; in short: as §1
Cytochrome P450 2D6 = Cytochrome P450 2D6 (Homo sapiens, UniProt P10635); assay: as §2, with “CYP2D6” for “CYP1A2”; type: ADME
In short: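 Baculovirus-insect-cell microsomes expressing the human CYP (1 mg/ml protein) were incubated with [14C]rivoglitazone (20 μM) in 50 mM potassium phosphate (pH 7.4) or 100 mM Tris-HCl (pH 7.5) with an NADPH-generating system (2 mM NADP+, 20 mM glucose 6-phosphate, 2 units/ml G6PDH, 10 mM MgCl2) for 2 h at 37°C. Insect-cell control supersomes served as the control. Reactions were stopped with acetonitrile, and the concentrated supernatants were analysed by radio-HPLC, LC-MS and LC-MS/MS.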

Cytochrome P450 2C8 = target: T3, Cytochrome P450 2C8 (Homo sapiens, UniProt P10632); assay: Activity of human CYP2C8 expressed in microsomes isolated from baculovirus infected insect cell assessed as enzyme-mediated 2-hydroxy-3-(4-((6-methoxy-1-methyl-1H-benzo[d]imidazol-2-yl)methoxy)phenyl)propanamide formation at 20 uM after 2 hrs by radio-HPLC/LC-MS/MS analysis in presence of NADPH-generating system and NADPH-generating system/SAM; type: ADME; in short: as §1
T3 sequence (P10632 whole entry): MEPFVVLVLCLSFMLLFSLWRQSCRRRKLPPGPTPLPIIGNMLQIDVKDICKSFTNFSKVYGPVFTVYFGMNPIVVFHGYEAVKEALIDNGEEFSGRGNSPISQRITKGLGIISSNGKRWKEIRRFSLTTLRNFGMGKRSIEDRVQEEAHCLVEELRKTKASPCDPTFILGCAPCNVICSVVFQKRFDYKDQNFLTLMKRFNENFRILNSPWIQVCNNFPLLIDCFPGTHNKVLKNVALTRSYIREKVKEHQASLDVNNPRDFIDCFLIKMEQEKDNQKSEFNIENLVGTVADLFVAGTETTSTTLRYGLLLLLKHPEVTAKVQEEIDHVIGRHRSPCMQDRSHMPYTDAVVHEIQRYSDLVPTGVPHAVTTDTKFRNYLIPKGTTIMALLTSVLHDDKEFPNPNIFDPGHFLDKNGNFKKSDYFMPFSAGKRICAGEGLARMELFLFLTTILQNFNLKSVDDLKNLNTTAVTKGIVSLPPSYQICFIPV

[5] = Drug metabolism in monkey hepatocytes assessed as formation of 3-(4-((6-methoxy-1-methyl-1H-benzo[d]imidazol-2-yl)methoxy)phenyl)-2-(methylthio)propanamide at 30 uM after 3 hrs by radio-HPLC/LC-MS/MS analysis in presence of NADPH-generating system/SAM; conditions: cynomolgus monkey
[6] = Drug metabolism in monkey hepatocytes assessed as formation of 5-(4-((6-hydroxy-1-methyl-1H-benzo[d]imidazol-2-yl)methoxy)benzyl)thiazolidine-2,4-dione at 30 uM after 3 hrs by radio-HPLC/LC-MS/MS analysis in presence of NADPH-generating system and NADPH-generating system/SAM; conditions: cynomolgus monkey

Chain of Cytochrome P450 2D6 (P10635 whole entry): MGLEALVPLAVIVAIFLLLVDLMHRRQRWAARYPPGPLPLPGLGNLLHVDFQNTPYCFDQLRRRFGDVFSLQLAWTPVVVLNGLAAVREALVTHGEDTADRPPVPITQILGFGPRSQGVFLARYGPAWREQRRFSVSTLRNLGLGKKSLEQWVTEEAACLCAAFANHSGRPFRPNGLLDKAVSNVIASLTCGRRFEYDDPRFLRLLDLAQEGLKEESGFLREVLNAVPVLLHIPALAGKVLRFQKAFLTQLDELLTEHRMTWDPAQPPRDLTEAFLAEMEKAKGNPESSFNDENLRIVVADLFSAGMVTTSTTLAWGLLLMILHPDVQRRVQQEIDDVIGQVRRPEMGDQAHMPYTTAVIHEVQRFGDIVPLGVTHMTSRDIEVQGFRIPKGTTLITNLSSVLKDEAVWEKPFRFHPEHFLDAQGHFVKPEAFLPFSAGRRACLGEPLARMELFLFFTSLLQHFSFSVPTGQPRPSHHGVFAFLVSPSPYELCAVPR

Drug metabolism [1]: metabolite_not_detected
Drug metabolism (Liver microsome): metabolite_not_detected
Drug metabolism [2]: metabolite_detected
Drug metabolism (Cytochrome P450 1A2 [3]): metabolite_detected
Drug metabolism (Cytochrome P450 1A2 [4]): metabolite_detected
Drug metabolism (Cytochrome P450 2D6): metabolite_detected
Drug metabolism (Cytochrome P450 2C8): metabolite_detected
Drug metabolism [5]: metabolite_detected
Drug metabolism [6]: metabolite_detected
SMILES: COc1ccc2nc(COc3ccc(C[14CH]4SC(=O)NC4=O)cc3)n(C)c2c1.Cl (racemic)
